Screens: PubChem BioAssay, several laboratories
Shown are actives, neighbours in structure and some others; about 2.9% of the full set was active somewhere.
MEKK3 PB1 HTS – MEKK3-MEK5 PB1 interaction, increase or decrease; bead-based flow cytometry, Alexa488-MEK5 binding to MEKK3; actives lie on both sides; 0 = blocked by unlabeled MEK5, 100 = vehicle; binding response (% of control), % at 10 µM; actives 1.4% (n = 290,000);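 active = binding response more than 3 SD above or below the average of its plate-row segment, actives on both sides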;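 also: Alexa488 bead fluorescence after subtracting the streptavidin-only scavenger bead signal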
MEKK2mut PB1 HTS – signal of MEK5 binding to mutant human MEKK2 PB1 domain. bead flow cytometry, Alexa488-MEK5 binding to MEKK2 mutant. percent response, % at 10 µM. actives 0.35% (n = 290,000); in the data active = percent response above about 24%, passing the limit was not always enough
Apaf-1 inh – inhibitors of human Apaf-1 apoptosome | O14727 | reconstituted apoptosome caspase-3 activity, DEVD-Rh110 fluorescence | inhibition, % at 20 µM | actives 0.71% (n = 330,000) | AID 489030; active = inhibition of at least 40% at 20 µM;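 also: plate controls were DMSO wells for no effect and DEVD-CHO caspase inhibitor wells for full effect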
Target sequence (O14727 whole entry, looked up): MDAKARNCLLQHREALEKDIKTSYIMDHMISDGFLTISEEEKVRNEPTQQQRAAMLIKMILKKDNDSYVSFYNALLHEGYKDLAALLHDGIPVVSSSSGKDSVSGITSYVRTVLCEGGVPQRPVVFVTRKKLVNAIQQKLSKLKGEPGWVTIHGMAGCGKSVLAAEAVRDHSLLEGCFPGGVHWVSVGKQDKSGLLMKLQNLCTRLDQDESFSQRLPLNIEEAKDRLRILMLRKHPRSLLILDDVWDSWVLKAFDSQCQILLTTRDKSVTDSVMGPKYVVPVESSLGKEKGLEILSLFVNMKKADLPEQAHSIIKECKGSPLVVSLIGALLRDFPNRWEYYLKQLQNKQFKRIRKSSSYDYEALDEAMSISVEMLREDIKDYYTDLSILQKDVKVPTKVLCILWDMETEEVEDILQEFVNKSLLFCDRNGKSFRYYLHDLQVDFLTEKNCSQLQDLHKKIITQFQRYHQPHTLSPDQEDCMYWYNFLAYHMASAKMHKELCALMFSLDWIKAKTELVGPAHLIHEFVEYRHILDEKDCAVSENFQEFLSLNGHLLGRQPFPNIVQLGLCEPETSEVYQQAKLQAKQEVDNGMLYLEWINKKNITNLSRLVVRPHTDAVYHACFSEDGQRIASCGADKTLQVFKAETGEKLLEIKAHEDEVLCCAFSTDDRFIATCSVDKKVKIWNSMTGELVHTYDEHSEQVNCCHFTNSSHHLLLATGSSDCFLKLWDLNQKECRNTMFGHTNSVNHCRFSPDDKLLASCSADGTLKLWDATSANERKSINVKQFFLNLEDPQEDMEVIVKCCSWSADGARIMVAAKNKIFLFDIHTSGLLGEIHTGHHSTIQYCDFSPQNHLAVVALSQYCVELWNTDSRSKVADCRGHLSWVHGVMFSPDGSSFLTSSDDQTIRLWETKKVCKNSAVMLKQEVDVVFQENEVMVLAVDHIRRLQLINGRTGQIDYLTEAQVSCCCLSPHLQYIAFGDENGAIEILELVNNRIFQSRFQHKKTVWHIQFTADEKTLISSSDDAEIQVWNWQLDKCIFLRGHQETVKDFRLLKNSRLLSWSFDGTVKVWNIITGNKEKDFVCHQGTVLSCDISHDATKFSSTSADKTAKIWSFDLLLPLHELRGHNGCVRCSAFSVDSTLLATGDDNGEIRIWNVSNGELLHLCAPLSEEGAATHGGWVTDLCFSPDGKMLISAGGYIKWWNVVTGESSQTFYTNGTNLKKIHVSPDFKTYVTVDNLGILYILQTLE
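System: Apoptosome proteins | Medium: Hepes pH 7.5 with detergent and BSA | Also added: Cytochrome c trigger plus (Z-DEVD)2-Rh110 caspase-3 substrate | Incubation: 30 min compound preincubation, 50 min activation, room temperature | Detection: Rhodamine 110 fluorescence at Ex 480/Em 540 nm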
UBC13 polyUb – inhibitors of human UBC13 polyubiquitin chain formation | P61088 | TR-FRET | inhibition, % at 20 µM | actives 0.47% (n = 330,000) | AID 485273; in the data active = inhibition above about 45%, passing the limit was not always enough
MEKK2 WT-MEK5 – raises or lowers MEK5 binding to wildtype human MEKK2 PB1 domain; actives 1.1% (n = 290,000); bead flow cytometry, Alexa488-MEK5 binding to MEKK2 WT; actives lie on both sides; binding response (% of control), % at 10 µM; AID 1531; in the data active = binding response below about 67% or above about 130%
MEKK2wt confirm – raises or lowers MEK5 binding to wildtype human MEKK2, retest | shares compounds with MEKK3 PB1 HTS | bead flow cytometry, Alexa488-MEK5 binding to MEKK2 WT; actives lie on both sides | binding response (% of control), % at 10 µM | actives 2.4% (n = 5,900); in the data active = binding response below about 16% or above about 210%; inactive = in between
MEKK2mut-MEK5 – signal of MEK5 binding to mutant human MEKK2, retest | shares compounds with MEKK3 PB1 HTS | AID 1893 | percent response, % at 10 µM | actives 2% (n = 5,900) | bead flow cytometry, Alexa488-MEK5 binding to MEKK2 mutant; in the data active = percent response mostly above about 71%, no sharp cut-off; inactive = mostly below about 38%;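 also: higher means compound restores mutant binding toward wildtype level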
MEKK3-MEK5 inh – confirmation of inhibitors of MEK5 binding to human MEKK3 | shares compounds with MEKK3 PB1 HTS | bead flow cytometry, Alexa488-MEK5 binding to MEKK3; active compounds read low | binding response (% of control), % at 10 µM | actives 1.8% (n = 5,900);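 active = binding response below 72% of control, or above a set upper limit, though filed actives all read lower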;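 also: 100% = DMSO only wells and 0% = binding blocked by excess unlabeled MEK5; lower values mean stronger disruption of MEK5 binding to MEKK3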
* marks the source's active call; other numbers are inactive results; . = not tested or not shown; [ ] = another dose, or the depositor's remark.

SMILES	MEKK3 PB1 HTS	MEKK2mut PB1 HTS	Apaf-1 inh	UBC13 polyUb	MEKK2 WT-MEK5	MEKK2wt confirm	MEKK2mut-MEK5	MEKK3-MEK5 inh
CCC1CCCCN1C(=O)CSC1=NN2CCCC(=O)N=C2S1 (stereo not given)	132*	27	-20	1	124	83	-10	83
COc1ccc(Cl)cc1N(C(=O)Nc1cccc(Cl)c1)C1=NCC(C)S1 (stereo not given)	129*	0	-3	-8	108	108	2	106
Cn1c(CC(=O)Nc2ccccc2)c(Sc2ccccc2)c2ccccc21	139*	2	6	-21	121	108	-6	104
CCO[C@H]1OC(C(=O)NCc2nc3ccccc3[nH]2)=C[C@@H](c2ccccc2)[C@@H]1CCCO	73	2	7	6	72	.	.	.
COc1ccc(N2CCN(C3CCCN(Cc4cccc(C(C)=O)c4)C3)CC2)cc1 (stereo not given)	107	12	4	3	105	.	.	.
COc1ccc(NC(=O)CSC(C)c2nc3ccccc3c(=O)[nH]2)cc1 (stereo not given)	102	1	-11	1	104	.	.	.
COc1ccc(-c2csc(NC(=O)COC(=O)C3=COCCO3)n2)cc1	94	-7	-11	1	91	.	.	.
CCNC(=O)CSc1nnc(-c2ccccc2Br)n1-c1cccc(C(F)(F)F)c1	128*	1	-6	6	109	100	0	99
Cc1ccc(Cl)c(OC(=O)c2ccc(N3CCOCC3)c([N+](=O)[O-])c2)c1	137*	1	2	9	109	99	-2	104
COc1ccc(C(CC(=O)N2CCCC2)c2c(O)cc(OC)cc2OC)cc1 (stereo not given)	95	1	16	-2	97	.	.	.
COC(=O)c1ccc(N2Cc3ccccc3/C2=N\C(=O)Nc2ccccc2)cc1	137*	0	6	17	104	101	6	105
Clc1ccc(-c2csc3ncnc(Cl)c23)cc1	130*	0	12	1	104	104	8	104
COc1ccc(C[C@@H]2CN3C(=NC[C@@H]3C)N2C[C@H](C)NC(=O)CCC2CCCCC2)cc1	99	5	14	2	108	.	.	.
Cc1cccc(NC(=O)Cn2c(O)c(N=NC(N)=S)c3ccccc32)c1	87	-4	-31	10	93	.	.	.
Cc1c(C)[n+](=O)c(-c2ccc(Br)cc2)c(C)n1[O-]	50*[inhibitor]	-7	-8	0	47*[inhibitor]	94	-9	98
O=C(NCc1nc(-c2ccc(C(F)(F)F)cc2)no1)c1cccs1	109	3	-3	2	110	.	.	.
CCOC(=O)c1c(C)[nH]c(C(=O)N2CCN(c3ccc(OC)cc3)CC2)c1C	97	-9	8	8	88	.	.	.
Cc1ccc(-n2c(SCC(=O)N3CCCc4ccccc43)nnc2-c2cccnc2)c(C)c1	97	3	1	6	91	.	.	.
CC1CN(C(=O)C2CC2)C(C)CN1C(=O)C1CC1 (stereo not given)	101	6	6	-1	105	.	.	.
O=C(CN1CCCc2ccccc21)NCCc1ccc(Cl)cc1	102	-17	-11	14	95	.	.	.
COC(=O)c1sc(NC(=O)COc2cccc(C)c2)nc1C	141*	2	-5	2	114	66	-26	62*
CCN(C(=O)c1cc2c(=O)[nH]c3ccc(C)cc3c2s1)c1cccc(C)c1	127	28	-2	4	113	.	.	.
CCCCn1c(-c2cccs2)nc2oc3ccccc3c(=O)c2c1=O	129*	19	8	-4	115	98	-3	98
O=S(=O)(NCc1ccco1)c1cccc(S(=O)(=O)N2CCOCC2)c1	2.0*[inhibitor]	-31	-1	2	2.0*[inhibitor]	97	-3	97
O=C(CSc1nnc(-c2ccc(O)cc2)o1)Nc1ccccc1Br	101	1	-9	10	94	.	.	.
SMILES	MEKK3 PB1 HTS	MEKK2mut PB1 HTS	Apaf-1 inh	UBC13 polyUb	MEKK2 WT-MEK5	MEKK2wt confirm	MEKK2mut-MEK5	MEKK3-MEK5 inh
CC(C)CCNC(=S)Nc1ccc([N+](=O)[O-])cc1	129*	0	-15	14	106	104	-7	101
CCOc1cc(N2CCOCC2)c(OCC)cc1NC(=O)CN1CCCC1	132*	1	1	0	108	101	-1	99
C=CCn1cnc2c(nnn2-c2ccc(OC)c(OC)c2)c1=O	106	0	-4	-5	98	.	.	.
Cc1nc2cc(NC(=O)N3CCCC3)ccc2n1C	90	-13	-13	10	77	.	.	.
COC(=O)C(C(=O)Nc1ccccc1C)C1CCCCCC1 (stereo not given)	101	-1	-2	2	99	.	.	.
CCN(CC)CCNC(=S)NC(=O)c1cn(-c2ccccc2)nc1-c1ccc(OC)cc1	107	28	18	21	148*	138	21	109
c1ccc(-n2ncc3c(NCCN4CCCCC4)ncnc32)cc1	104	25*	5	-7	113	122	11	104
O=C(NC1CCCCC1)C(c1ccc(F)cc1)N(CCCN1CCOCC1)C(=O)c1ccc(CN2CCOCC2)o1 (stereo not given)	102	-1	-5	-10	101	.	.	.
CCc1ccc2c(c1)C(c1ccc(N3CCOCC3)cc1)=NNC(c1ccncc1)=N2	148*	7	17	18	131	103	0	104
O=C(O)c1ccc2c(c1)C(=O)N(N1C(=O)c3ccccc3C1=O)C2=O	100	2	-12	-18	111	.	.	.
O=C(COC(=O)c1cc(-c2ccccn2)nc2ccccc12)Nc1ncc(C(F)(F)F)cc1Cl	94	-2	-4	-7	96	.	.	.
Cc1ccc(S(=O)(=O)NCc2ccc(C(=O)N3CCN(c4ccc([N+](=O)[O-])cc4)CC3)cc2)cc1	101	1	8	-5	104	.	.	.
COc1cccc(Oc2ccc3nnc(C(F)(F)F)n3n2)c1	94	-41	2	-2	96	.	.	.
COc1ccc(NC(=O)Nc2nc3c(s2)CCCC3)cc1	136*	2	16	6	109	107	11	105
Cc1onc(-c2ccccc2)c1CNS(=O)(=O)c1ccccc1[N+](=O)[O-]	102	1	-4	5	102	.	.	.
